The values that follow come from the array DNA melting data of Ke et al. (doi:10.1101/2024.01.08.574731).

Data set [1] can be described thus: melting temperature; fluorescence melt of hairpins on a sequencing array, two-state fit, raised by 9.35 °C to match UV melts. The following applies: sodium 0.088 M. The method, boiled down: (§1)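 On a sequenced MiSeq flow cell, library hairpins with annealed Cy3 and quencher oligos were imaged for Cy3 fluorescence in 2.5 °C steps up to 60 °C, in 50 mM Na-HEPES pH 8.0, 25 mM NaCl. Normalisation used pre-quench Cy3 and control constructs. Bootstrapped two-state fits gave melting temperature and folding enthalpy, combined by inverse variance across four replicates and with fitted temperatures raised by 9.35 °C to match UV melts.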

A short description of data set [2]: folding enthalpy; higher = less favourable; fluorescence melt of hairpins on a sequencing array, two-state fit. The following applies: sodium 0.088 M. The method, boiled down:
as §1

As to GATCCTCATGAGGATC ((((((....)))))), the Tm in data set [1] turned out to be 58.4 °C. Also, the folding enthalpy in data set [2] is -41.1 kcal/mol.
For the sequence GCATTTCCGAAAGGATGC (((..(((....)))))), the Tm in data set [1] worked out at 38.4 °C. The folding enthalpy in data set [2] is -21.6 kcal/mol.
On to GGATCACGAAAGTGCTCC (((.(((....))).))), for which the Tm in data set [1] is 49.4 °C. Moreover, in data set [2], the folding enthalpy is -27.4 kcal/mol.
The matching figures for GTCCCTCCGAAAGGAGAC (((..(((....)))))): 26.4 °C and -9.1 kcal/mol.
In the same order, the values of GTTCGCGAAAGCGGTAAC ((((((....)))..))) are 30.7 °C and -11 kcal/mol.
The matching figures for GTATTCCGAAAGGAGTAC (((.(((....))).))): 47.5 °C and -36.7 kcal/mol.
For the sequence GATCACAAACGTGATC ((((((....)))))), the Tm in data set [1] came to 55.6 °C. For the same sequence, the folding enthalpy in data set [2] is -33.2 kcal/mol.
The matching figures for GTCCTCGAAAGAGAGAC ((((((....))).))): 46.6 °C and -20.2 kcal/mol.
For the sequence GGCCCTGGAAACAGGACC ((.((((....)))).)), the Tm in data set [1] was 51 °C. Also, the folding enthalpy in data set [2] is -35.3 kcal/mol.
In the same order, the values of GGTGGTGCGAAAGCAACC (((..(((....)))))) are 53.3 °C and -15.4 kcal/mol.
Consider GGAAACGCGAAAGCGTCC (((..(((....)))))), for which the Tm in data set [1] was 39.1 °C. The folding enthalpy in data set [2] is -9.21 kcal/mol.
Consider CGCAGACGGAAACGTGCG (((..(((....)))))), for which the Tm in data set [1] amounted to 49.3 °C. The folding enthalpy in data set [2] was -22.6 kcal/mol.
In the same order, the values of GCTAACGGAAACGTTAAC (.(((((....))))).) are 34.8 °C and -16.1 kcal/mol.
On to GTTTCTGGAAACAGAAAC (((((((....))))))), for which the Tm in data set [1] was 55.1 °C. In data set [2], the folding enthalpy is -43.3 kcal/mol.
In the same order, the values of GCACAGGGAAACCTATGC (((.(((....))).))) are 37.1 °C and -24.2 kcal/mol.
The matching figures for GCACGGGCGAAAGCCTGC (((..(((....)))))): 45.2 °C and -12.7 kcal/mol.
In the same order, the values of GCTGCCGAAAGGCAGAGC ((((((....)))..))) are 67.1 °C and -10 kcal/mol.
With GCTTCCGAAAGGAAGAGC ((((((....)))..))), in data set [1], the Tm amounted to 55 °C. In data set [2], the folding enthalpy was -13 kcal/mol.
In the same order, the values of GCGGAGCGAAAGCTATGC ((..(((....)))..)) are 44.5 °C and -16.5 kcal/mol.
In the same order, the values of GCCAGCGAAAGCTCTGGC ((((((....)))..))) are 50.6 °C and -24.5 kcal/mol.
The matching figures for CGGTCGGAAACGATACCG ((((((....)))..))): 41.2 °C and -26.9 kcal/mol.
As for GATCCTTGTAGGATC ((((((...)))))), in data set [1], the Tm is 55.1 °C. Besides, the folding enthalpy in data set [2] is -34.4 kcal/mol.
Regarding GCTGGGGGAAACCCTGGC ((..(((....)))..)), the Tm in data set [1] was 49.1 °C. Also, the folding enthalpy in data set [2] is -23.4 kcal/mol.
In the same order, the values of GGCGAAGGAAACTTTGCC (((.(((....))).))) are 53.2 °C and -35.8 kcal/mol.
The matching figures for GATCTGTCCTCAGATC ((((((....)))))): 51 °C and -46.8 kcal/mol.
As to GCGAAGCGAAAGCATAGC ((.(.((....)).).)), the Tm in data set [1] is 52.5 °C. The folding enthalpy in data set [2] was -15.7 kcal/mol.
For the sequence GATCAGTGTCTGATC ((((((...)))))), in data set [1], the Tm was 50 °C. In addition, the folding enthalpy in data set [2] was -34.8 kcal/mol.
In the same order, the values of GCCGTCGGAAACGACAGC ((.((((....)))).)) are 53 °C and -16.6 kcal/mol.
The matching figures for GGAAGTCGAAAGACTCC (((.(((....)))))): 53 °C and -17.9 kcal/mol.
In the same order, the values of GATCCCTACCGGGATC ((((((....)))))) are 61.9 °C and -32.7 kcal/mol.
Turning to GCATGGCGAAAGCTAGGC ((.(.((....)).).)), the Tm in data set [1] was found to be 52.2 °C. For the same sequence, in data set [2], the folding enthalpy was -21.6 kcal/mol.
The matching figures for GTCCTCGAAAGAGGGAC ((((((....))).))): 53.9 °C and -15.7 kcal/mol.
In the same order, the values of GGACTCGAAAGAGGCTCC ((((((....)))..))) are 48.9 °C and -13.3 kcal/mol.
As to GTTCTCGAAAGAGTCAAC ((((((....)))..))), the Tm in data set [1] was found to be 23.2 °C. The folding enthalpy in data set [2] is -10.2 kcal/mol.
In the same order, the values of GTCCAACGAAAGTTCGAC (((.(((....))).))) are 35.9 °C and -27 kcal/mol.
In the same order, the values of GCCATCGCGAAAGCGGGC (((..(((....)))))) are 53.9 °C and -17.4 kcal/mol.
In the case of GAAAGACGAAAGTCATTC (((.(((....))).))), in data set [1], the Tm was 38.2 °C. The folding enthalpy in data set [2] was -21.1 kcal/mol.
The matching figures for GAGCGTGGAAACGCGTTC ((.((.(....).)).)): 51.7 °C and -12.1 kcal/mol.
The matching figures for GTGTGAGGAAACTCATAC ((.((((....)))).)): 44.9 °C and -36.5 kcal/mol.
In the same order, the values of GATCAGTGGCCTGATC ((((((....)))))) are 50.6 °C and -36 kcal/mol.
As to GTAGTTGGAAACAACCAC ((.((((....)))).)), the Tm in data set [1] was 32.6 °C. In addition, the folding enthalpy in data set [2] is -18.7 kcal/mol.
In the same order, the values of GCCGAGCGAAAGCCTGGC (((..((....))..))) are 62.6 °C and -17 kcal/mol.
The matching figures for GTTACAGGAAACTGCAAC (((.(((....))).))): 35.8 °C and -23.4 kcal/mol.
In the same order, the values of GGGAGCGAAAGCTTGCCC ((((((....)))..))) are 39.4 °C and -12.2 kcal/mol.
Take GTCAAACCGAAAGGTGAC (((..(((....)))))): the Tm in data set [1] worked out at 45.4 °C. For the same sequence, in data set [2], the folding enthalpy was -21.3 kcal/mol.
The matching figures for GTAGGCGAAAGCCACTAC ((((((....)))..))): 47.3 °C and -11.9 kcal/mol.
In the same order, the values of GCACTCGAAAGAGACTGC ((((((....)))..))) are 34.6 °C and -17 kcal/mol.
In the same order, the values of AGAACCAGAAATGGTTCT (((((((....))))))) are 55.2 °C and -31.4 kcal/mol.
With TTCCCGAAAGGGAA (((((....))))), the Tm in data set [1] came to 56.1 °C. The folding enthalpy in data set [2] is -24 kcal/mol.
Consider GCGGCTGCGAAAGCACGC (((..(((....)))))), for which the Tm in data set [1] worked out at 57.9 °C. The folding enthalpy in data set [2] was -16.6 kcal/mol.
For GGACACGGAAACGTATCC (((.(((....))).))), the Tm in data set [1] worked out at 40.9 °C. The folding enthalpy in data set [2] is -27.4 kcal/mol.
In the same order, the values of GCGTTACAACGC ((((....)))) are 58.6 °C and -26.4 kcal/mol.
The matching figures for GGTACAGCGAAAGCTACC (((..(((....)))))): 38.1 °C and -16.4 kcal/mol.
The matching figures for GGGCCACGAAAGTGACCC (((.(((....))).))): 64.4 °C and -40.5 kcal/mol.
In the case of GGGTAAGCGAAAGCTCCC (((..(((....)))))), in data set [1], the Tm turned out to be 47.8 °C. Further, the folding enthalpy in data set [2] was -20.6 kcal/mol.
The matching figures for GGGTCGGGAAACTGACCC (((((.(....).))))): 57.5 °C and -51.9 kcal/mol.
The matching figures for GTCCCACGAAAGTGCGAC (((.(((....))).))): 46.5 °C and -24.9 kcal/mol.
In the same order, the values of GATCCTGAGGAGGATC ((((((....)))))) are 49.2 °C and -34 kcal/mol.
Regarding CGCGGACCACTCCGCG ((((((....)))))), the Tm in data set [1] was 64 °C. The folding enthalpy in data set [2] was -32.7 kcal/mol.
The matching figures for GTAAGTGAAAACTTAC ((((((....)))))): 48.7 °C and -27.4 kcal/mol.
The matching figures for GGCTACGAAAGTATGGCC ((((((....)))..))): 47.3 °C and -25.7 kcal/mol.
For CGTTCGCGGAAACGCACG (((..(((....)))))), the Tm in data set [1] came out at 40.4 °C. The folding enthalpy in data set [2] was -13.6 kcal/mol.
The matching figures for GCACACGCGAAAGCGTGC (((..(((....)))))): 45 °C and -5.12 kcal/mol.
The matching figures for GGGTCGTCGAAAGACCCC (((..(((....)))))): 52.6 °C and -21.6 kcal/mol.
In the same order, the values of GCATCCGAAAGGAGATGC ((((((....)))..))) are 50.1 °C and -33.6 kcal/mol.
As to GATCGTGTTACGATC ((((((...)))))), the Tm in data set [1] was determined as 56.9 °C. The folding enthalpy in data set [2] was -35.6 kcal/mol.
In the same order, the values of GCGTCTGGAAACAAACGC ((((.((....)).)))) are 44.5 °C and -32.2 kcal/mol.
The matching figures for GAGTATGCGAAAGCACTC (((..(((....)))))): 38.8 °C and -14.9 kcal/mol.
The matching figures for GCCTGGCGAAAGCGGGGC (((..((....))..))): 64 °C and -27 kcal/mol.
Turning to GCAAACGAAAGTTCGTGC ((((((....)))..))), the Tm in data set [1] is 35.6 °C. Further, in data set [2], the folding enthalpy was -17.3 kcal/mol.
For the sequence GGAATCGAAAGATTCC ((((((....)))))), the Tm in data set [1] was found to be 64.3 °C. In addition, in data set [2], the folding enthalpy is -32.3 kcal/mol.
Take GTCTGAGAAATCAGAC ((((((....)))))): the Tm in data set [1] came out at 52.4 °C. Also, the folding enthalpy in data set [2] is -37.5 kcal/mol.
The matching figures for GATAGCGAAAGCTGATC ((((((....))).))): 38.9 °C and -13.2 kcal/mol.
In the same order, the values of GCTTCCGAAAGGATAAGC ((((((....)))..))) are 44.2 °C and -22.8 kcal/mol.
